Laboratory results published in ChEMBL document CHEMBL1156736, “Multidentate small-molecule inhibitors of vaccinia H1-related (VHR) phosphatase decrease proliferation of cervix cancer cells” (J Med Chem, 2009).

Key:
[1] = molecular target: T1, Dual specificity protein phosphatase 3 (Homo sapiens, UniProt P51452); test: Inhibition of recombinant vaccina H1-related phosphatase expressed in Escherichia coli by Michaelis-Menten kinetic studies
Procedure, shortened: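 E. coli-expressed VHR (GST-fusion, thrombin-cleaved, gel-filtered) preincubated 10 min with several fixed inhibitor concentrations in Bis-Tris pH 6.0 buffer with DTT and 5% DMSO; started with pNPP at 0.2–10 Km; initial rates at 404 nm, no-enzyme corrected; Ki and mode by nonlinear fit to competitive, uncompetitive or mixed models, compared by AICc.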

[2] = molecular target: T1, Dual specificity protein phosphatase 3; test: Inhibition of recombinant vaccina H1-related phosphatase

T1 sequence (P51452 whole entry, the tested form may be a part): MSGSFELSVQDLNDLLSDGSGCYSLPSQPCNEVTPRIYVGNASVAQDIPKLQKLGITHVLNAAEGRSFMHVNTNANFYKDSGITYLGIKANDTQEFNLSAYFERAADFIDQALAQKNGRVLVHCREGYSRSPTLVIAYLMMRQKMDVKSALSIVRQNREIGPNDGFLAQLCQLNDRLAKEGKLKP

| Compound | Ki [1] [µM] | IC50 [2] [µM] |
| --- | --- | --- |
| C=CCN1C(=O)/C(=C\C=C\c2ccco2)C(=O)NC1=S (mixture of isomers) | 15.8 |  |
| O=C1c2cccc3c4ccccc4n(c23)C(=O)C1(O)O | 13.8 |  |
| Cc1ccc(C)n1-c1ccc(C(=O)O)c(O)c1 | 12.8 |  |
| COc1ccc(N2C(=O)/C(=C/c3ccc(I)o3)C(=O)NC2=S)cc1 (mixture of isomers) | 4.44 |  |
| O=C(O)c1cccc(-c2ccc(/C=N/Nc3ccc([N+](=O)[O-])cn3)o2)c1 | 13.8 |  |
| O=C1NC(=S)N(c2ccc(F)cc2)C(=O)/C1=C/c1ccc(Br)o1 | 12.1 |  |
| O=C1NC(=S)/C(=C/c2ccc(-c3ccc([N+](=O)[O-])cc3)o2)S1 | 1.86 |  |
| O=C(/C=C/c1ccc(-c2ccccc2[N+](=O)[O-])o1)Nc1ccc(-c2nc3ccccc3o2)cc1 | 1.76 |  |
| O=C1NC(=O)N(c2cccc(Br)c2)C(=O)/C1=C/c1ccc(-c2ccc(C(=O)O)cc2)o1 (mixture of isomers) | 16.2 |  |
| O=C1/C(=C/c2cn(-c3ccccc3)nc2-c2ccc(S(=O)(=O)N3CCOCC3)cc2)SC(=S)N1CCS(=O)(=O)O |  | 2.4 |
| O=C1C(Cl)=C/C(=N\S(=O)(=O)c2ccc(Cl)cc2)C(Cl)=C1Cl | 13.4 |  |
| O=C1NC(=S)N(c2cccc(Cl)c2)C(=O)/C1=C\c1ccc[nH]1 (mixture of isomers) | 3.49 |  |
| CC1=C(C#N)c2nc(N)c(C#N)c(C)c2/C1=C/c1ccc(-c2ccc(C(=O)O)c(Cl)c2)o1 | 3.87 |  |
| Cc1cc(Br)c(-c2ccc(/C=C3\NC(=S)NC3=O)o2)cc1C | 3.19 |  |
| Cc1ccc(C)n1-c1ccc(SCC(=O)O)cc1 | 2.09 |  |
| O=C1/C(=C/c2cn(-c3ccccc3)nc2-c2ccc(Cl)cc2)SC(=S)N1CCS(=O)(=O)O |  | 1.8 |
| O=C(O)C(Cc1ccccc1)N1C(=O)/C(=C/C=C/c2ccccc2)SC1=S (centres undefined) | 2.01 |  |
| Cc1ccc(-c2nn(-c3ccccc3)cc2/C=C2\SC(=S)N(CCS(=O)(=O)O)C2=O)cc1 |  | 3.1 |
| S=C(Nc1ccc2c(c1)oc1ccccc12)Nc1cccc2ccccc12 | 2.94 |  |
| O=C(/C=C/c1ccco1)/C=C/c1ccc(-c2ccc(Cl)c(Cl)c2)o1 | 15.9 |  |
| COc1ccc(OC)c2c1C(=O)c1ccccc1C2=O [1,4-DIMETHOXYANTHRAQUINONE] | 3.07 |  |
| CCOC(=O)c1[nH]nc2c1C(=O)N(c1ccc(Br)cc1)C2=O | 2.64 |  |
| O=C1/C(=C/c2ccc(-c3cccc(Cl)c3)o2)SC(=S)N1CCS(=O)(=O)O | 3.13 |  |
| COc1ccc(-c2nn(-c3ccccc3)cc2/C=C2\SC(=S)N(CCS(=O)(=O)O)C2=O)cc1 |  | 1.8 |
